Experimental findings from ChEMBL document CHEMBL1140695, “Endomorphin-2 with a beta-turn backbone constraint retains the potent micro-opioid receptor agonist properties” (J Med Chem, 2008) are described below.

For series [1], the target named is Mu-type opioid receptor (Rattus norvegicus, UniProt P33535). In words: Displacement of [3H]DAMGO from mu opioid receptor in Wistar rat brain after 45 mins. Summed up:
(§1)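 Radioligand binding on a crude membrane fraction of Wistar rat forebrain.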

Series [2] concerns the target Mu-type opioid receptor (Mus musculus, UniProt P42866). In words: Agonist activity at mu opioid receptor in NMRI mouse vas deferens assessed as inhibition of electrically-stimulated muscle contraction. It counts as functional, tissue-based. Put shortly:
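Mouse vas deferens preparation; agonist potency. Values are means ± S.E.M of 3–7 independent duplicate experiments.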

Series [3] deals with Delta-type opioid receptor (Rattus norvegicus, UniProt P33533). In words: Displacement of [3H]deltorphin 2 from delta opioid receptor in Wistar rat brain after 45 mins. Summed up:
as §1

Series [4] deals with Mu-type opioid receptor (Rattus norvegicus) (UniProt P33535). The settings on record: Brain.
In series [5] the target is Mu-type opioid receptor (Homo sapiens) (UniProt P35372). The settings on record: CHO.
A short description of series [6]: Stability in rat brain assessed as half life. It counts as ADME, tissue-based. Put shortly: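 Peptides incubated in rat brain homogenate lacking cerebellum. Digestion mixtures analysed by RP-HPLC; velocity constants and half-lives calculated assuming pseudo-first-order kinetics.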
Series [7] deals with Mu-type opioid receptor (Rattus norvegicus) (UniProt P33535). In words: Agonist activity at mu opioid receptor in rat brain assessed as maximal stimulation of [35S]GTP-gamma-S binding relative to basal level. It counts as functional, tissue-based. Put shortly: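 [35S]GTPγS binding in rat brain membrane fractions, reversal tested with naloxone 1 µM.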

Sequence of Mu-type opioid receptor (Rattus norvegicus) (P33535 whole entry): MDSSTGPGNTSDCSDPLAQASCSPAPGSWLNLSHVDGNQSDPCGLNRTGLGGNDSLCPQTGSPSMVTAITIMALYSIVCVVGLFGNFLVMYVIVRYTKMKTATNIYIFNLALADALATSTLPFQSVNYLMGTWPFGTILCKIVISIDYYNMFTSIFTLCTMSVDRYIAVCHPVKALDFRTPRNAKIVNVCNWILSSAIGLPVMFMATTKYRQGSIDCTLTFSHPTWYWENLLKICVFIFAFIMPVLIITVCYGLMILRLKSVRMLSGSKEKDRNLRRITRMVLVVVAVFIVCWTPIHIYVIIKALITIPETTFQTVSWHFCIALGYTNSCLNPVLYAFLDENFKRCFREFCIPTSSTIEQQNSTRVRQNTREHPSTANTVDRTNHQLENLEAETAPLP
Sequence of Mu-type opioid receptor (Rattus norvegicus, UniProt P33535) (P33535 whole entry): as above
Sequence of Delta-type opioid receptor (P33533 whole entry): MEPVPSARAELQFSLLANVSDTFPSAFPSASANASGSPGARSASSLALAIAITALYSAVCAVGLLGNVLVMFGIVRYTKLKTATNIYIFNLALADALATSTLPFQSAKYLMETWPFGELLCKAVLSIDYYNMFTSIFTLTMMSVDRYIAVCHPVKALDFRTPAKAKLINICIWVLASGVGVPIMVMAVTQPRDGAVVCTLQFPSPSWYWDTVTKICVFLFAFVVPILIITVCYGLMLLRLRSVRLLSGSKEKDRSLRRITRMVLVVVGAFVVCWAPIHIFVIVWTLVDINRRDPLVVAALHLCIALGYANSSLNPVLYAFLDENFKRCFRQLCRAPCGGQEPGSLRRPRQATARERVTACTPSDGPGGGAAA
Sequence of Mu-type opioid receptor (Mus musculus, UniProt P42866) (P42866 whole entry): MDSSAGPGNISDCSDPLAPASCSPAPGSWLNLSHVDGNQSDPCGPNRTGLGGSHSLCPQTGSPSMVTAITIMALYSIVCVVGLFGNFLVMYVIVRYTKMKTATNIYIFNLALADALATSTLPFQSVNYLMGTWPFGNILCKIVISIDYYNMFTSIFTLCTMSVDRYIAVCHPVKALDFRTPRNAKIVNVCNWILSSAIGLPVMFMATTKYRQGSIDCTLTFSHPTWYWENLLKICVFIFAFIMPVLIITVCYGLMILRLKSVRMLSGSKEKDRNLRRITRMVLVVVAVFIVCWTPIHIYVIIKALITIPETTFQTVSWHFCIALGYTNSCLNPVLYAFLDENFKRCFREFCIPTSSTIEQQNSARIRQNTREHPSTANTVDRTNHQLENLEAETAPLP
Sequence of Mu-type opioid receptor (Homo sapiens) (P35372 whole entry): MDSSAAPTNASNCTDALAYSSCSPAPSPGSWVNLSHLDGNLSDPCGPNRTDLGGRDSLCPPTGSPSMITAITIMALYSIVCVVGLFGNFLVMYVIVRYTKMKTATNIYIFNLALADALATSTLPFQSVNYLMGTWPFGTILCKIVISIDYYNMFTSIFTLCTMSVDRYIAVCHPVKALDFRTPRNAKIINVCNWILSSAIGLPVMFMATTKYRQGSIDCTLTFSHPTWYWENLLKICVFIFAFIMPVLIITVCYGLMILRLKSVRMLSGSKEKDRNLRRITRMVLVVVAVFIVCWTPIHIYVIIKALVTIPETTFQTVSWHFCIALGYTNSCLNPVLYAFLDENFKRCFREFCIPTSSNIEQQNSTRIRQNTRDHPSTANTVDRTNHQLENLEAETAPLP

Take `NC(=O)[C@H](Cc1ccccc1)NC(=O)CN1Cc2ccccc2C[C@]2(CCCN2C(=O)[C@@H](N)Cc2ccc(O)cc2)C1=O`: the figures for the Ki in series [1] and in series [3] were 0.0293 nM and above 10 nM, respectively. The IC50 in series [2] worked out at 49.8 nM. In addition, the Log10ED50 in series [4] is 6.74; in series [5], 6.88. Besides, the half-life in series [6] is above 1440 min. In series [7], the Emax was 134%.

`NC(=O)[C@H](Cc1ccccc1)NC(=O)[C@H](Cc1ccccc1)NC(=O)[C@@H]1CCCN1C(=O)[C@@H](N)Cc1ccc(O)cc1` [ENDOMORPHIN 2]: the half-life in series [6] came to 3.8 min.

`NC(=O)[C@H](Cc1ccccc1)NC(=O)CN1Cc2ccccc2C[C@@]2(CCCN2C(=O)[C@@H](N)Cc2ccc(O)cc2)C1=O`: the Ki is 8.73 nM in series [1] and 2.31 nM in series [3]. Moreover, in series [6], the half-life was above 1440 min.

In the case of `NC(=O)[C@H](Cc1ccccc1)NC(=O)CN1Cc2ccccc2C[C@@H](NC(=O)[C@@H](N)Cc2ccc(O)cc2)C1=O`, the Ki came to 2.25 nM in series [1] and 2.96 nM in series [3]. The half-life in series [6] was found to be 198 min.

As to `C[C@@H](NC(=O)[C@@H](N)Cc1ccc(O)cc1)C(=O)NCC(=O)N(C)[C@@H](Cc1ccccc1)C(=O)NCCO`, the Emax in series [7] was found to be 169%.

For the compound `NC(=O)[C@H](Cc1ccccc1)NC(=O)CN1Cc2ccccc2C[C@H](NC(=O)[C@@H](N)Cc2ccc(O)cc2)C1=O`, the Ki in series [1] stood at 0.373 nM; in series [3] it was 0.778 nM. In addition, in series [6], the half-life was found to be 0.7 min.

With `CN1CC[C@]23c4c5ccc(O)c4O[C@H]2[C@@H](O)C=C[C@H]3[C@H]1C5`, the Emax in series [7] was found to be 134%.
